# Data from ChEMBL document CHEMBL4400568, “The design of 1,4-naphthoquinone derivatives and mechanisms underlying apoptosis induction through ROS-dependent MAPK/Akt/STAT3 pathways in human lung cancer cells” (Bioorg Med Chem, 2019).
# The source made the active and inactive calls. The calls are words filed in the database; no cut-off is given here.
# What was measured:
# A549 [1] = assay: Induction of apoptosis in human A549 cells assessed as early apoptotic cells at 3 uM after 6 hrs by Annexin V-FITC/propidium iodide staining-based flow cytometric analysis (reference value: 2.73%); assay type: functional
# A549 [2] = assay: Induction of apoptosis in human A549 cells assessed as early apoptotic cells at 3 uM after 12 hrs by Annexin V-FITC/propidium iodide staining-based flow cytometric analysis (reference value: 2.73%); assay type: functional
# A549 [3] = assay: Induction of apoptosis in human A549 cells assessed as late apoptotic cells at 3 uM after 3 hrs by Annexin V-FITC/propidium iodide staining-based flow cytometric analysis (reference value: 4.52%); assay type: functional
# NCI-H460 = assay: Cytotoxicity against human NCI-H460 cells assessed as reduction in cell viability after 24 hrs by MTT assay; assay type: functional, cell-based
# Summary of the method: (§1)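 Log-phase cells seeded at 1 × 10⁴ per well. Lung cancer lines (A549, NCI-H23, NCI-H460) and normal lines (IMR-90, QSG-7701, HEK-293A) each exposed to 1, 3, 10, 30 and 100 μM for 24 h. MTT (5 mg/mL stock) added for 2 h at 37°C, formazan dissolved in DMSO, absorbance read at 490 nm. Three independent experiments, mean ± SD.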
# NCI-H23 = assay: Cytotoxicity against human NCI-H23 cells assessed as reduction in cell viability after 24 hrs by MTT assay; assay type: functional, cell-based; summary of the method: as §1
# A549 [4] = assay: Induction of apoptosis in human A549 cells assessed as late apoptotic cells at 3 uM after 12 hrs by Annexin V-FITC/propidium iodide staining-based flow cytometric analysis (reference value: 4.52%); assay type: functional
# [5] = Cytotoxicity against HEK293A cells assessed as reduction in cell viability after 24 hrs by MTT assay; assay type: cell-based; details: human, hek293-a; summary of the method: as §1
# IMR-90 = assay: Cytotoxicity against human IMR90 cells assessed as reduction in cell viability after 24 hrs by MTT assay; assay type: cell-based; details: imr-90, 24 h; summary of the method: as §1
# [6] = Cytotoxicity against human QSG7701 cells assessed as reduction in cell viability after 24 hrs by MTT assay; assay type: cell-based; summary of the method: as §1
# A549 [7] = assay: Induction of apoptosis in human A549 cells assessed as early apoptotic cells at 3 uM after 3 hrs by Annexin V-FITC/propidium iodide staining-based flow cytometric analysis (reference value: 2.73%); assay type: functional
# A549 [8] = assay: Induction of apoptosis in human A549 cells assessed as early apoptotic cells at 3 uM after 24 hrs by Annexin V-FITC/propidium iodide staining-based flow cytometric analysis (reference value: 2.73%); assay type: functional
# A549 [9] = assay: Induction of apoptosis in human A549 cells assessed as late apoptotic cells at 3 uM after 6 hrs by Annexin V-FITC/propidium iodide staining-based flow cytometric analysis (reference value: 4.52%); assay type: functional
# A549 [10] = assay: Induction of apoptosis in human A549 cells assessed as late apoptotic cells at 3 uM after 24 hrs by Annexin V-FITC/propidium iodide staining-based flow cytometric analysis (reference value: 4.52%); assay type: functional
smiles,measurement,setting,value
O=c1[nH]cc(F)c(=O)[nH]1 [FLUOROURACIL],Activity,A549 [1],10.68%
same,Activity,A549 [2],13.87%
same,Activity,A549 [3],4.75%
same,Activity,NCI-H460,Active
same,Activity,NCI-H23,Active
same,Activity,A549 [4],5.83%
same,Activity,[5],Toxic
same,Activity,IMR-90,Toxic
same,Activity,[6],Toxic
same,Activity,A549 [7],7.91%
same,Activity,A549 [8],23.86%
same,Activity,A549 [9],4.6%
same,Activity,A549 [10],4.22%
